Results taken from article PMC9177108 (The Oncologist, 2022).

Test system: patients with recurrent and metastatic nasopharyngeal carcinoma (RM-NPC)
Assay: Antitumor efficacy
Type: in vivo, human
Settings: for time to response: radiologic assessment every 8 weeks
Outline: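 Patients with pretreated RM-NPC were randomised to two arms, each evaluated separately (10 per arm). Both arms took test compound 10 mg orally daily: intermittent arm 3 weeks on/1 week off, continuous arm daily on a 4-week cycle. The investigator assessed response by RECIST 1.1. ORR was CR or PR as best overall response. DCR was confirmed CR, confirmed PR or SD lasting ≥4 weeks from randomisation.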

[1] = continuous arm (10 mg p.o. daily, 4-week cycle), n = 10
[2] = intermittent arm (10 mg p.o., 3 weeks on/1 week off), n = 10
[3] = intermittent arm, n = 10, listed as lucitanib

CNC(=O)c1cccc2cc(Oc3ccnc4cc(OCC5(N)CC5)c(OC)cc34)ccc12 [Lucitanib]
duration of response (all three responders, both arms): more than 1 year | time to response (all three responders): observed by the first evaluation | time to response (all three responders, listed as lucitanib): at the first evaluation | Best response PR [1]: n = 2 (20%) n (%) | Response assessment CR [1]: n = 0 (0%) n (%) | Best response PR (continuous arm (10 mg p.o. daily, 4-week cycle), n = 10, listed as lucitanib): 2 (20) n (%) | Best response PD (continuous arm, n = 10): 1 (10) n (%) | Best response SD (continuous arm, n = 10): 7 (70) n (%) | DCR (continuous arm, n = 10): 90% | ORR (continuous arm, n = 10): 20% | Response assessment OTHER (continuous arm, n = 10): n = 0 (0%) n (%) | median PFS (continuous arm, n = 10, 90% CI 3.5 to NE): 3.73 months | Best response PR [2]: 1 (10) n (%) | Response assessment CR [2]: n = 0 (0%) n (%) | Best response SD (intermittent arm, n = 10): n = 5 (50%) n (%) | median PFS (intermittent arm, n = 10, 90% CI 1.74 to 7.36): 3.68 months | Best response PD [3]: 3 (30) n (%) | Best response SD [3]: 5 (50) n (%) | DCR [3]: 60% | ORR [3]: 10% | sustained response, patients still on treatment (two responders still on treatment at last follow-up): > 3 years
